Data reported in ChEMBL document CHEMBL1130378, “Cephalosporin 3'-phloroglucide esters and 7-(phloroglucidamido) cephalosporins as novel antibacterial agents” (1997).
Values after ≈ are worked out from the molar mass of the structure shown.

Legend:
Format in all cases: functional
[1] = biological target: Beta-lactamase (Pseudomonas aeruginosa (strain ATCC 15692 / PAO1 / 1C / PRS 101 / LMG12228)) (UniProt P24735); assay: Minimum protective concentration against beta-lactamase Pseudomonas aeruginosa (18S-H strain)
In short: (§1)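 MPC is the lowest β-lactam concentration that protects the indicator from hydrolysis within 40 min under standard conditions. Compound stability was checked without enzyme in phosphate buffer pH 6.5 at 37 °C.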

[2] = biological target: Beta-lactamase (Staphylococcus aureus) (UniProt P00807); assay: Minimum protective concentration against beta-lactamase in Staphylococcus aureus (95 strain); in short: as §1
Pseudomonas aeruginosa [3] = assay: Minimum inhibitory concentration for prevention of visible growth of Pseudomonas aeruginosa (1101-75 strain)
In short: (§2)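 Agar dilution: organisms deposited onto antibiotic-containing agar plates with a Steers-type replicator. MIC taken as the lowest concentration preventing visible growth, given as the mean of duplicate determinations.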

Pseudomonas aeruginosa [4] = assay: Minimum inhibitory concentration for prevention of visible growth of Pseudomonas aeruginosa (18S-H strain); in short: as §2
Staphylococcus aureus [5] = assay: Minimum inhibitory concentration for prevention of visible growth of Staphylococcus aureus (95 strain); in short: as §2
Staphylococcus aureus [6] = assay: Minimum inhibitory concentration for prevention of visible growth of Staphylococcus aureus (FDA 209P strain); in short: as §2
Candida albicans = assay: Minimum inhibitory concentration for prevention of visible growth of Candida albicans; in short: as §2

Beta-lactamase (Pseudomonas aeruginosa (strain ATCC 15692 / PAO1 / 1C / PRS 101 / LMG12228)), sequence (P24735 27-397 limits assumed): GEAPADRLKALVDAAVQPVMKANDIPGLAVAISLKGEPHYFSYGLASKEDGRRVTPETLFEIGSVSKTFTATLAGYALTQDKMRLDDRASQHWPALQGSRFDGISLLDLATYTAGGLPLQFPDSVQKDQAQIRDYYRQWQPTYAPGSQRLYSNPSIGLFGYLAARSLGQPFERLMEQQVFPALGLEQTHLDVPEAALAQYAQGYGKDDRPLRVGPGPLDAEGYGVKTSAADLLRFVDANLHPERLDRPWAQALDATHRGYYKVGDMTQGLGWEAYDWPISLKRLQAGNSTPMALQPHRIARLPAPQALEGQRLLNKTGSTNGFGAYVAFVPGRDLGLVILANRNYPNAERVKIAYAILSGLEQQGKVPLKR

Compound | MPC [1] | MPC [2] | MIC (Pseudomonas aeruginosa [3]) | MIC (Pseudomonas aeruginosa [4]) | MIC (Staphylococcus aureus [5]) | MIC (Staphylococcus aureus [6]) | MIC (Candida albicans)
O=C(COc1ccccc1)N[C@@H]1C(=O)N2C(C(=O)O)=C(COC(=O)c3cccc(C(=O)c4cc(Cl)cc(C(=O)c5ccccc5O)c4O)c3O)CS[C@H]12 | 5.98 µg/mL | 4.81 µg/mL | 1.37 µg/mL (≈ 1.8 µM) | 3.13 µg/mL (≈ 4.12 µM) | 2.1 µg/mL (≈ 2.77 µM) | 0.9 µg/mL (≈ 1.19 µM) | 6.47 µg/mL (≈ 8.52 µM)
CNC(=O)c1cccc(Cc2cc(Cl)cc(Cc3ccccc3O)c2O)c1O | – | – | 3.28 µg/mL (≈ 8.24 µM) | 4.7 µg/mL (≈ 11.8 µM) | 6.63 µg/mL (≈ 16.7 µM) | 7.35 µg/mL (≈ 18.5 µM) | 114 µg/mL (≈ 287 µM)
CNC(=O)c1cccc(C(=O)c2cc(Cl)cc(C(=O)c3ccccc3O)c2O)c1O | – | – | 6.03 µg/mL (≈ 14.2 µM) | 8.32 µg/mL (≈ 19.5 µM) | 17.8 µg/mL (≈ 41.7 µM) | 18.1 µg/mL (≈ 42.6 µM) | 120 µg/mL (≈ 281 µM)
Oc1ccccc1Cc1cccc(Cc2ccccc2O)c1O | – | – | > 145 µg/mL | > 145 µg/mL | > 145 µg/mL | > 145 µg/mL | > 145 µg/mL
CC(=O)OCC1=C(C(=O)O)N2C(=O)[C@@H](NC(=O)COc3ccccc3)[C@H]2SC1 | 0.97 µg/mL | 1.35 µg/mL | > 145 µg/mL | > 145 µg/mL | > 145 µg/mL | 0.7 µg/mL (≈ 1.72 µM) | > 145 µg/mL
CC(=O)Oc1ccc(Br)cc1Cc1cc(Cl)cc(Cc2cc(Br)ccc2OC(C)=O)c1OC(C)=O | – | – | > 145 µg/mL | > 145 µg/mL | > 145 µg/mL | > 145 µg/mL | > 145 µg/mL
COC(=O)c1cccc(Cc2cc(Cl)cc(Cc3ccccc3O)c2O)c1O | – | – | 1.25 µg/mL (≈ 3.13 µM) | 1.56 µg/mL (≈ 3.91 µM) | 4.65 µg/mL (≈ 11.7 µM) | 2.98 µg/mL (≈ 7.47 µM) | 117 µg/mL (≈ 294 µM)
CC(=O)Oc1ccccc1Cc1cc(Cl)cc(Cc2ccccc2OC(C)=O)c1OC(C)=O | – | – | > 145 µg/mL | > 145 µg/mL | > 145 µg/mL | > 145 µg/mL | > 145 µg/mL
O=C(O)[C@H]1/C(=C/CO)O[C@@H]2CC(=O)N21 | 3 µg/mL | 0.38 µg/mL | – | – | – | – | –
O=C(O)c1cccc(C(=O)c2cc(Cl)cc(C(=O)c3cccc(C(=O)O)c3O)c2O)c1O | – | – | 2.54 µg/mL (≈ 5.56 µM) | 3.06 µg/mL (≈ 6.7 µM) | 22.2 µg/mL (≈ 48.6 µM) | 18.2 µg/mL (≈ 40 µM) | 19.1 µg/mL (≈ 41.9 µM)
O=C(COc1ccccc1)N[C@@H]1C(=O)N2C(C(=O)O)=C(COC(=O)c3cccc(Cc4cc(Cl)cc(Cc5ccccc5O)c4O)c3O)CS[C@H]12 | 6.74 µg/mL | 7.08 µg/mL | 0.98 µg/mL (≈ 1.34 µM) | 1.24 µg/mL (≈ 1.7 µM) | 1.2 µg/mL (≈ 1.64 µM) | 0.41 µg/mL (≈ 0.561 µM) | 5.86 µg/mL (≈ 8.01 µM)
CO/N=C(\C(=O)N[C@@H]1C(=O)N2C(C(=O)O)=C(COC(C)=O)CS[C@H]12)c1csc(N)n1 [CEFOTAXIME] | 1.03 µg/mL | 2.72 µg/mL | 69.9 µg/mL (≈ 153 µM) | 135 µg/mL (≈ 296 µM) | 40.6 µg/mL (≈ 89.1 µM) | 1.7 µg/mL (≈ 3.73 µM) | > 145 µg/mL
Oc1ccc(Br)cc1Cc1cc(Cl)cc(Cc2cc(Br)ccc2O)c1O | – | – | 39.4 µg/mL (≈ 79 µM) | 36.7 µg/mL (≈ 73.6 µM) | 49 µg/mL (≈ 98.2 µM) | 45 µg/mL (≈ 90.3 µM) | 115 µg/mL (≈ 231 µM)
COC(=O)c1cccc(C(=O)c2cc(Cl)cc(C(=O)c3ccccc3O)c2O)c1O | – | – | 5.78 µg/mL (≈ 13.5 µM) | 4.3 µg/mL (≈ 10.1 µM) | 15.3 µg/mL (≈ 35.9 µM) | 14.7 µg/mL (≈ 34.4 µM) | 125 µg/mL (≈ 294 µM)

Next, values leading:

MPC [1] | MPC [2] | MIC (Pseudomonas aeruginosa [3]) | MIC (Pseudomonas aeruginosa [4]) | MIC (Staphylococcus aureus [5]) | MIC (Staphylococcus aureus [6]) | MIC (Candida albicans) | Compound
– | – | 0.17 µg/mL (≈ 0.412 µM) | 0.26 µg/mL (≈ 0.63 µM) | 0.98 µg/mL (≈ 2.37 µM) | 3.67 µg/mL (≈ 8.89 µM) | 3.7 µg/mL (≈ 8.96 µM) | O=C(O)c1cccc(C(=O)c2cc(Cl)cc(C(=O)c3ccccc3O)c2O)c1O
– | – | 0.86 µg/mL (≈ 2.01 µM) | 1.32 µg/mL (≈ 3.08 µM) | 4.15 µg/mL (≈ 9.68 µM) | 3.25 µg/mL (≈ 7.58 µM) | 16.5 µg/mL (≈ 38.5 µM) | O=C(O)c1cccc(Cc2cc(Cl)cc(Cc3cccc(C(=O)O)c3O)c2O)c1O
– | – | 0.02 µg/mL (≈ 0.052 µM) | 0.1 µg/mL (≈ 0.26 µM) | 0.43 µg/mL (≈ 1.12 µM) | 0.86 µg/mL (≈ 2.23 µM) | 1.43 µg/mL (≈ 3.72 µM) | O=C(O)c1cccc(Cc2cc(Cl)cc(Cc3ccccc3O)c2O)c1O
– | – | 0.07 µg/mL (≈ 0.205 µM) | 0.18 µg/mL (≈ 0.528 µM) | 0.58 µg/mL (≈ 1.7 µM) | 1.2 µg/mL (≈ 3.52 µM) | 2.06 µg/mL (≈ 6.04 µM) | Oc1ccccc1Cc1cc(Cl)cc(Cc2ccccc2O)c1O
99.8 µg/mL | 95.2 µg/mL | 0.28 µg/mL (≈ 0.438 µM) | 0.45 µg/mL (≈ 0.704 µM) | 0.28 µg/mL (≈ 0.438 µM) | 0.35 µg/mL (≈ 0.548 µM) | 28.3 µg/mL (≈ 44.3 µM) | CC(=O)OCC1=C(C(=O)O)N2C(=O)[C@@H](NC(=O)c3cccc(Cc4cc(Cl)cc(Cc5ccccc5O)c4O)c3O)[C@H]2SC1
93.5 µg/mL | 88.7 µg/mL | 0.79 µg/mL (≈ 1.18 µM) | 0.38 µg/mL (≈ 0.57 µM) | 0.45 µg/mL (≈ 0.675 µM) | 0.78 µg/mL (≈ 1.17 µM) | 14.2 µg/mL (≈ 21.3 µM) | CC(=O)OCC1=C(C(=O)O)N2C(=O)[C@@H](NC(=O)c3cccc(C(=O)c4cc(Cl)cc(C(=O)c5ccccc5O)c4O)c3O)[C@H]2SC1
